# Source: ChEMBL document CHEMBL5724801, “EUbOPEN Chemogenomics Library - Multiplex” (2024)
# Several values for one entry are separate records, joined by “and”; a condition that tells them apart may be missing. Equal values may be shown once.
# Test system: HEK-293T
# Experiment: Multiplex assay against HEK293T
# Format: toxicity, cell-based
# Details: human
# In short: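 Tubulin, mitochondrial-mass and membrane-permeability phenotypes are per cents of healthy-nucleus cells. Cells were gated by CellPathfinder machine learning into Hoechst high-intensity objects or normal cells, normal cells into healthy, pyknosed or fragmented nuclei, and pyknosed cells into mitotic or apoptotic. Before that, live cells stained at seeding with Hoechst33342, BioTracker Green Microtubule Cytoskeleton Dye, MitoTracker Red and Annexin V Alexa Fluor 680 were imaged on a CQ1 microscope at 37°C and 5% CO2 after compound addition.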
# [1] = 12 h, 1 µM, compound concentration 1 uM
# [2] = 12 h, 10 µM, compound concentration 10 uM
# [3] = 24 h, 1 µM, compound concentration 1 uM
# [4] = 24 h, 10 µM, compound concentration 10 uM
# [5] = 48 h, 1 µM, compound concentration 1 uM
# [6] = 48 h, 10 µM, compound concentration 10 uM
structure (smiles),measurement,setting,value
CSc1nc(NC2CCCC2)c([N+](=O)[O-])c(NC2CCCC2)n1 [GS-39783],Population Apoptotic (%),[1],45% and 40%
same,Population Fragmented Nuclei (%),[1],11% and 3%
same,Population Healthy Nuclei (%),[1],74% and 85%
same,Population Hoechst High Intensity Objects (%),[1],8% and 4%
same,Population Membrane Permeable-Phenotype (%),[1],0%
same,Population Mitochondria Different-Phenotype (%),[1],41% and 68%
same,Population Mitotic Cells (%),[1],54% and 59%
same,Population Normal (%),[1],91% and 95%
same,Population Pyknosed Nuclei (%),[1],14% and 11%
same,Population Tubulin-Different-Phenotype (%),[1],30% and 27%
same,Total Cell Count,[1],346 and 301
same,Population Apoptotic (%),[2],29% and 40%
same,Population Fragmented Nuclei (%),[2],6% and 5%
same,Population Healthy Nuclei (%),[2],81% and 84%
same,Population Hoechst High Intensity Objects (%),[2],6% and 5%
same,Population Membrane Permeable-Phenotype (%),[2],0%
same,Population Mitochondria Different-Phenotype (%),[2],50% and 68%
same,Population Mitotic Cells (%),[2],70% and 60%
same,Population Normal (%),[2],93% and 94%
same,Population Pyknosed Nuclei (%),[2],12% and 10%
same,Population Tubulin-Different-Phenotype (%),[2],40% and 29%
same,Total Cell Count,[2],449 and 406
same,Population Apoptotic (%),[3],30% and 38%
same,Population Fragmented Nuclei (%),[3],12% and 7%
same,Population Healthy Nuclei (%),[3],76% and 84%
same,Population Hoechst High Intensity Objects (%),[3],7% and 8%
same,Population Membrane Permeable-Phenotype (%),[3],0%
same,Population Mitochondria Different-Phenotype (%),[3],25% and 51%
same,Population Mitotic Cells (%),[3],69% and 61%
same,Population Normal (%),[3],92% and 91%
same,Population Pyknosed Nuclei (%),[3],11% and 7%
same,Population Tubulin-Different-Phenotype (%),[3],19%
same,Total Cell Count,[3],492 and 360
same,Population Apoptotic (%),[4],27% and 37%
same,Population Fragmented Nuclei (%),[4],11% and 8%
same,Population Healthy Nuclei (%),[4],78% and 83%
same,Population Hoechst High Intensity Objects (%),[4],5% and 6%
same,Population Membrane Permeable-Phenotype (%),[4],1% and 0%
same,Population Mitochondria Different-Phenotype (%),[4],30% and 52%
same,Population Mitotic Cells (%),[4],72% and 62%
same,Population Normal (%),[4],94% and 93%
same,Population Pyknosed Nuclei (%),[4],10% and 7%
same,Population Tubulin-Different-Phenotype (%),[4],30% and 28%
same,Total Cell Count,[4],553 and 474
same,Population Apoptotic (%),[5],35% and 30%
same,Population Fragmented Nuclei (%),[5],15% and 13%
same,Population Healthy Nuclei (%),[5],74% and 77%
same,Population Hoechst High Intensity Objects (%),[5],3% and 6%
same,Population Membrane Permeable-Phenotype (%),[5],1% and 0%
same,Population Mitochondria Different-Phenotype (%),[5],22% and 32%
same,Population Mitotic Cells (%),[5],64% and 69%
same,Population Normal (%),[5],96% and 93%
same,Population Pyknosed Nuclei (%),[5],9% and 8%
same,Population Tubulin-Different-Phenotype (%),[5],22% and 24%
same,Total Cell Count,[5],775 and 505
same,Population Apoptotic (%),[6],17% and 30%
same,Population Fragmented Nuclei (%),[6],14% and 13%
same,Population Healthy Nuclei (%),[6],78% and 77%
same,Population Hoechst High Intensity Objects (%),[6],3% and 5%
same,Population Membrane Permeable-Phenotype (%),[6],1% and 0%
same,Population Mitochondria Different-Phenotype (%),[6],27% and 35%
same,Population Mitotic Cells (%),[6],82% and 69%
same,Population Normal (%),[6],96% and 94%
same,Population Pyknosed Nuclei (%),[6],7% and 8%
same,Population Tubulin-Different-Phenotype (%),[6],21%
same,Total Cell Count,[6],856 and 647
CC(C)c1noc(N2CCC(COc3ccc(-c4ccc(S(C)(=O)=O)cc4)nc3)CC2)n1 [GSK-1292263],Population Apoptotic (%),[1],37% and 25%
same,Population Fragmented Nuclei (%),[1],8% and 6%
same,Population Healthy Nuclei (%),[1],78% and 86%
same,Population Hoechst High Intensity Objects (%),[1],5% and 6%
same,Population Membrane Permeable-Phenotype (%),[1],0%
same,Population Mitochondria Different-Phenotype (%),[1],42% and 53%
same,Population Mitotic Cells (%),[1],62% and 74%
same,Population Normal (%),[1],94% and 93%
same,Population Pyknosed Nuclei (%),[1],12% and 7%
same,Population Tubulin-Different-Phenotype (%),[1],32% and 13%
same,Total Cell Count,[1],440 and 522
same,Population Apoptotic (%),[2],50% and 43%
same,Population Fragmented Nuclei (%),[2],6% and 7%
same,Population Healthy Nuclei (%),[2],71% and 78%
same,Population Hoechst High Intensity Objects (%),[2],13% and 16%
same,Population Membrane Permeable-Phenotype (%),[2],0%
same,Population Mitochondria Different-Phenotype (%),[2],69% and 77%
same,Population Mitotic Cells (%),[2],50% and 56%
same,Population Normal (%),[2],86% and 83%
same,Population Pyknosed Nuclei (%),[2],22% and 13%
same,Population Tubulin-Different-Phenotype (%),[2],55% and 40%
same,Total Cell Count,[2],311 and 279
same,Population Apoptotic (%),[3],23% and 25%
same,Population Fragmented Nuclei (%),[3],8% and 7%
same,Population Healthy Nuclei (%),[3],78% and 82%
same,Population Hoechst High Intensity Objects (%),[3],5% and 3%
same,Population Membrane Permeable-Phenotype (%),[3],0%
same,Population Mitochondria Different-Phenotype (%),[3],27% and 29%
same,Population Mitotic Cells (%),[3],76% and 74%
same,Population Normal (%),[3],94% and 96%
same,Population Pyknosed Nuclei (%),[3],12% and 9%
same,Population Tubulin-Different-Phenotype (%),[3],25% and 9%
same,Total Cell Count,[3],545 and 608
same,Population Apoptotic (%),[4],64% and 46%
same,Population Fragmented Nuclei (%),[4],8% and 11%
same,Population Healthy Nuclei (%),[4],79% and 74%
same,Population Hoechst High Intensity Objects (%),[4],8% and 10%
same,Population Membrane Permeable-Phenotype (%),[4],0%
same,Population Mitochondria Different-Phenotype (%),[4],58% and 59%
same,Population Mitotic Cells (%),[4],35% and 53%
same,Population Normal (%),[4],91% and 89%
same,Population Pyknosed Nuclei (%),[4],12% and 13%
same,Population Tubulin-Different-Phenotype (%),[4],49% and 28%
same,Total Cell Count,[4],384 and 354
same,Population Apoptotic (%),[5],22% and 23%
same,Population Fragmented Nuclei (%),[5],10%
same,Population Healthy Nuclei (%),[5],81% and 83%
same,Population Hoechst High Intensity Objects (%),[5],3% and 1%
same,Population Membrane Permeable-Phenotype (%),[5],1%
same,Population Mitochondria Different-Phenotype (%),[5],23% and 14%
same,Population Mitotic Cells (%),[5],77% and 76%
same,Population Normal (%),[5],96% and 98%
same,Population Pyknosed Nuclei (%),[5],8% and 5%
same,Population Tubulin-Different-Phenotype (%),[5],14% and 10%
same,Total Cell Count,[5],865 and 882
same,Population Apoptotic (%),[6],32% and 30%
same,Population Fragmented Nuclei (%),[6],10% and 13%
same,Population Healthy Nuclei (%),[6],79% and 78%
same,Population Hoechst High Intensity Objects (%),[6],10% and 5%
same,Population Membrane Permeable-Phenotype (%),[6],0%
same,Population Mitochondria Different-Phenotype (%),[6],50% and 37%
same,Population Mitotic Cells (%),[6],67% and 69%
same,Population Normal (%),[6],89% and 94%
same,Population Pyknosed Nuclei (%),[6],9% and 8%
same,Population Tubulin-Different-Phenotype (%),[6],28% and 18%
same,Total Cell Count,[6],506 and 595
